The compounds below were run against Cytochrome P450 2C19 (Homo sapiens, UniProt P33261) (assay: Inhibition of CYP2C19). Conditions: not given.
Assay type: ADME

Sequence of Cytochrome P450 2C19 (P33261 whole entry): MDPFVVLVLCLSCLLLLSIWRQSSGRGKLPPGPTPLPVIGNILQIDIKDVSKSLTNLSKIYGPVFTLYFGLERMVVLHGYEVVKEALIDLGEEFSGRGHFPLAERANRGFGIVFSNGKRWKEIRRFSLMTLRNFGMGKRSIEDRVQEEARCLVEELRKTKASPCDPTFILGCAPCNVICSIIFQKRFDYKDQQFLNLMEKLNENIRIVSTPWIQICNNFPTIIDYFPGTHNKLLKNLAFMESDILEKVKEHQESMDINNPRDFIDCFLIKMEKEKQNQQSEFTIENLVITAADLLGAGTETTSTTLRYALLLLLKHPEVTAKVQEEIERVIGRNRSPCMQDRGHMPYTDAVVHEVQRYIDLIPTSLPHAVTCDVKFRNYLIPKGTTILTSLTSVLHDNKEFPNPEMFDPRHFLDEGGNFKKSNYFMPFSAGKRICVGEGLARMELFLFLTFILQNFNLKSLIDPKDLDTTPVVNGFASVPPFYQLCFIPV

| SMILES | IC50 [nM] |
| --- | --- |
| CCc1ccccc1N(CC(=O)NCc1ccc(Cl)cc1)S(=O)(=O)c1ccc(C)cc1 | 2000 |

What follows are compounds tested against Cytochrome P450 2D6 (Homo sapiens, UniProt P10635) (assay: Inhibition of CYP2D6). Conditions: not given.
Assay type: ADME

Sequence of Cytochrome P450 2D6 (P10635 whole entry): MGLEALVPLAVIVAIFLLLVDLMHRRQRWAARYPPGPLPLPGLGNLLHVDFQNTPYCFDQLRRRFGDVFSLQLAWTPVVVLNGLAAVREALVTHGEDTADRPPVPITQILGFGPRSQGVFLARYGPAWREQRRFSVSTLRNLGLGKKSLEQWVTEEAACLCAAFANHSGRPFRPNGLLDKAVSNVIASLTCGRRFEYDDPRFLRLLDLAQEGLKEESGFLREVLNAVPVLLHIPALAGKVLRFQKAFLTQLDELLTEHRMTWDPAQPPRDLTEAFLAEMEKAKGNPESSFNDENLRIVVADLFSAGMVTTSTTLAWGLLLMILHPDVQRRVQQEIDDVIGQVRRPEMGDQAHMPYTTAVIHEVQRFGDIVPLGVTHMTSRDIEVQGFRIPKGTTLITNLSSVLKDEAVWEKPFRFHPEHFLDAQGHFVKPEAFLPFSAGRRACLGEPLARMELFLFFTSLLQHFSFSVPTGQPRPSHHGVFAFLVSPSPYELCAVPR

| SMILES | IC50 [nM] |
| --- | --- |
| CCc1ccccc1N(CC(=O)NCc1ccc(Cl)cc1)S(=O)(=O)c1ccc(C)cc1 | 100000 |

The compounds below were run against Cytochrome P450 2C9 (Homo sapiens, UniProt P11712) (assay: Inhibition of CYP2C9). Conditions: not given.
Assay type: ADME

Sequence of Cytochrome P450 2C9 (P11712 whole entry): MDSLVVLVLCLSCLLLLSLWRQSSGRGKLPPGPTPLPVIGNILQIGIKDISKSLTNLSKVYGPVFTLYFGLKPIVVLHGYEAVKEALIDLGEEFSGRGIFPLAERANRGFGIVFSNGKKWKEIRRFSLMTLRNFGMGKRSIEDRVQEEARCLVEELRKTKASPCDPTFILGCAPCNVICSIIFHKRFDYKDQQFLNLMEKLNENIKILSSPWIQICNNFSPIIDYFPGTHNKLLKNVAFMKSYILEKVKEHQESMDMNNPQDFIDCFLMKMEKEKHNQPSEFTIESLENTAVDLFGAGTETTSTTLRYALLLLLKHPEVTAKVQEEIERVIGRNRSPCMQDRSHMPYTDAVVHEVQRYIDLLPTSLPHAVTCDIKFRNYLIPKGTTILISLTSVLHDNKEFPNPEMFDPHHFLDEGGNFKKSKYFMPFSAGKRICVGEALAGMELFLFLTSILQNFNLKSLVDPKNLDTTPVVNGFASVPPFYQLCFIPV

| SMILES | IC50 [nM] |
| --- | --- |
| CCc1ccccc1N(CC(=O)NCc1ccc(Cl)cc1)S(=O)(=O)c1ccc(C)cc1 | 6310 |

Each compound was assayed against T1, Prostaglandin E2 receptor EP1 subtype (Homo sapiens, UniProt P34995) (assay: Displacement of [3H]PGE2 from EP1 expressed in CHO cells). Conditions: not given.
T1 sequence (P34995 whole entry): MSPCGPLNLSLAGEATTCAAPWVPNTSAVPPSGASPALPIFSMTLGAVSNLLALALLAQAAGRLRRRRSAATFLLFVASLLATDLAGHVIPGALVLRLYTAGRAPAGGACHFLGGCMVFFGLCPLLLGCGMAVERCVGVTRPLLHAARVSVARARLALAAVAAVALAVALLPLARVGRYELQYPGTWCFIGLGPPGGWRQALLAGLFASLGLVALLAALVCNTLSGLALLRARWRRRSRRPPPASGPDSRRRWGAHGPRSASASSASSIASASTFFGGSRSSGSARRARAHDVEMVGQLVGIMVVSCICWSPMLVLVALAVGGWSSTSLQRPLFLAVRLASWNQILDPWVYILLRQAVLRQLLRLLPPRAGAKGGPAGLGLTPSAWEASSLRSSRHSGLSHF
Assay type: cell-based
Method in brief: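 Membranes from stable EP1-transfected CHO-K1 cells incubated with compound and [3H]-PGE2 (3 nM final) for 30 min at 30 °C. Bound radioactivity counted by liquid scintillation. Means of at least four experiments.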

| SMILES | Ki [nM] |
| --- | --- |
| Cc1ccc(S(=O)(=O)N(CC(=O)NCc2ccc(Cl)cc2)c2cccnc2C)cc1 | 200 |
| Cc1ccc(S(=O)(=O)N(CC(=O)NCc2ccc(Cl)cc2)c2cccc(C)n2)cc1 | > 1000 |
| CCn1nccc1N(CC(=O)NCc1ccc(Cl)cc1)S(=O)(=O)c1ccc(C)cc1 | 158 |
| Cc1ccc(S(=O)(=O)N(CC(=O)NCc2ccc(Cl)cc2)c2cccnc2)cc1 | > 1000 |
| CCc1ccccc1N(CC(=O)NCc1ccc(OC)cc1)S(=O)(=O)c1ccc(C)cc1 | 25.1 |
| Cc1ccc(S(=O)(=O)N(CC(=O)NCc2ccc(Cl)cc2)c2ccc(C)cn2)cc1 | > 1000 |
| Cc1ccc(S(=O)(=O)N(CC(=O)NCc2ccc(Cl)cc2)c2ncccc2C)cc1 | 794 |
| Cc1ccc(S(=O)(=O)N(CC(=O)NCc2ccc(Cl)cc2)c2ccnn2C)cc1 | 398 |
| Cc1ccc(S(=O)(=O)N(CC(=O)NCc2ccc(Cl)cc2)c2ccccn2)cc1 | > 1000 |
| Cc1ccc(S(=O)(=O)N(CC(=O)NCc2ccc(Cl)cc2)c2ccc(C)nc2)cc1 | > 1000 |
| CCc1ccccc1N(CC(=O)NCc1ccccc1)S(=O)(=O)c1ccc(C)cc1 | 63.1 |
| CCc1ccccc1N(CC(=O)NCc1ccc(OC)c(OC)c1)S(=O)(=O)c1ccc(C)cc1 | 25.1 |
| CCc1ccccc1N(CC(=O)NCc1cccc(OC)c1)S(=O)(=O)c1ccc(C)cc1 | 79.4 |
| CCc1ccccc1N(CC(=O)NCc1ccc(Cl)cc1)S(=O)(=O)c1ccc(C)cc1 | 10 |
| CCc1ccccc1N(CC(=O)NCc1cccc(Cl)c1)S(=O)(=O)c1ccc(C)cc1 | 251 |

The compounds below were run against T2, Prostaglandin E2 receptor EP3 subtype (Homo sapiens, UniProt P43115) (assay: Antagonist activity at human EP3 expressed in CHOK1 cells receptor assessed as inhibition intracellular calcium mobilization by FLIPR assay). Conditions: not given.
T2 sequence (P43115 whole entry): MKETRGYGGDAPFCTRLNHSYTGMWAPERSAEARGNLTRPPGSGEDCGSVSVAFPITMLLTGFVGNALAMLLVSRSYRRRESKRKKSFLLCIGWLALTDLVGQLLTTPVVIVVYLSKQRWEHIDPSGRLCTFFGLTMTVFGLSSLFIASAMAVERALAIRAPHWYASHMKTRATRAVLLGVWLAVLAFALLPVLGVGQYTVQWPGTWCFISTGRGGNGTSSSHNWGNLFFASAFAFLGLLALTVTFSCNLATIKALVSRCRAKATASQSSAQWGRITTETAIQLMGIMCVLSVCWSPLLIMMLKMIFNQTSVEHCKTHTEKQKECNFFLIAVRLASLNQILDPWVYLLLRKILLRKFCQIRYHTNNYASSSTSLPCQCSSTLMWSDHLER
Assay type: functional, cell-based, CHO-K1
Method in brief: (§1)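 Stable EP1- or EP3-transfected CHO-K1 whole cells loaded with calcium-sensitive dye Fluo-3; inhibition of PGE2-evoked intracellular Ca2+ mobilisation read on a fluorimetric imaging plate reader (FLIPR). IC50s converted to pKi. Means of at least two experiments unless specified.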

| SMILES | Ki [nM] |
| --- | --- |
| CCc1ccccc1N(CC(=O)NCc1ccc(Cl)cc1)S(=O)(=O)c1ccc(C)cc1 | 794 |

Species on record: Homo sapiens
Experiment: Selectivity for EP1 receptor over EP3 receptor
Conditions: not given

| SMILES | Ratio pKi |
| --- | --- |
| CCc1ccccc1N(CC(=O)NCc1ccc(Cl)cc1)S(=O)(=O)c1ccc(C)cc1 | 100 |

Each compound was assayed against T3, Thromboxane A2 receptor (Homo sapiens, UniProt P21731) (assay: Inhibition of TP receptor). Conditions: not given.
T3 sequence (P21731 whole entry): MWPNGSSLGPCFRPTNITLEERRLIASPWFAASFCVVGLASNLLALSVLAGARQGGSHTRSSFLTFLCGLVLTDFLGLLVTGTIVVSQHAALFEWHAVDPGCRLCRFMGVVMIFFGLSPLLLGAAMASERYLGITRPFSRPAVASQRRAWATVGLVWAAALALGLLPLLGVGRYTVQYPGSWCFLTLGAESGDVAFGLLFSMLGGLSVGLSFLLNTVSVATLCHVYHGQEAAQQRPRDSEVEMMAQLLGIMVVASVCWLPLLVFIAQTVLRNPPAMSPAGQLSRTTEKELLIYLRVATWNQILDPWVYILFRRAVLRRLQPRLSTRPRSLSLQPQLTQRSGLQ

| SMILES | IC50 [nM] |
| --- | --- |
| CCc1ccccc1N(CC(=O)NCc1ccc(Cl)cc1)S(=O)(=O)c1ccc(C)cc1 | > 10000 |

Each compound was assayed against Prostaglandin F2-alpha receptor (Homo sapiens, UniProt P43088) (assay: Inhibition of FP receptor). Conditions: not given.
Sequence of Prostaglandin F2-alpha receptor (P43088 whole entry): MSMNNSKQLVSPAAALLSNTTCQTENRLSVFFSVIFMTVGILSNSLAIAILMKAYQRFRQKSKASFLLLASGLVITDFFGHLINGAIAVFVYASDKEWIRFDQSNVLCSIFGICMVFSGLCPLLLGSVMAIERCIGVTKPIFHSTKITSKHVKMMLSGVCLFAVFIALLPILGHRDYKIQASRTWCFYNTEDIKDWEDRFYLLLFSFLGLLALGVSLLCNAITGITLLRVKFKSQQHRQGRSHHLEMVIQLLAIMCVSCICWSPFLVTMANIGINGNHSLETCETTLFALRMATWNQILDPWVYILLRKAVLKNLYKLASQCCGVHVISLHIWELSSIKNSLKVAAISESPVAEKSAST

| SMILES | IC50 [nM] |
| --- | --- |
| CCc1ccccc1N(CC(=O)NCc1ccc(Cl)cc1)S(=O)(=O)c1ccc(C)cc1 | 4170 |

Each compound was assayed against T1, Prostaglandin E2 receptor EP1 subtype (assay: Antagonist activity at human EP1 receptor expressed in CHO cells receptor by […] reporter gene assay). Conditions: read-out: pA2 (converted).
Assay type: functional, cell-based
Method in brief: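 CHO cells stably co-transfected with NFAT reporter gene and human EP1 (pCIN3) were quiesced 24 h before assay. PGE2 concentration-response curves run without antagonist and with five antagonist concentrations, 4 h incubation, luciferase readout. Dose ratios from PGE2 EC50s; log(dose ratio − 1) vs log[antagonist] fitted by linear regression to give pA2 and slope.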

| SMILES | Kb [nM] |
| --- | --- |
| CCc1ccccc1N(CC(=O)NCCc1ccc(OC)c(OC)c1)S(=O)(=O)c1ccc(C)cc1 | 5.01 |

These compounds were tested against T4, Cytochrome P450 1A2 (Homo sapiens, UniProt P05177) (assay: Inhibition of CYP1A2). Conditions: not given.
T4 sequence (P05177 whole entry): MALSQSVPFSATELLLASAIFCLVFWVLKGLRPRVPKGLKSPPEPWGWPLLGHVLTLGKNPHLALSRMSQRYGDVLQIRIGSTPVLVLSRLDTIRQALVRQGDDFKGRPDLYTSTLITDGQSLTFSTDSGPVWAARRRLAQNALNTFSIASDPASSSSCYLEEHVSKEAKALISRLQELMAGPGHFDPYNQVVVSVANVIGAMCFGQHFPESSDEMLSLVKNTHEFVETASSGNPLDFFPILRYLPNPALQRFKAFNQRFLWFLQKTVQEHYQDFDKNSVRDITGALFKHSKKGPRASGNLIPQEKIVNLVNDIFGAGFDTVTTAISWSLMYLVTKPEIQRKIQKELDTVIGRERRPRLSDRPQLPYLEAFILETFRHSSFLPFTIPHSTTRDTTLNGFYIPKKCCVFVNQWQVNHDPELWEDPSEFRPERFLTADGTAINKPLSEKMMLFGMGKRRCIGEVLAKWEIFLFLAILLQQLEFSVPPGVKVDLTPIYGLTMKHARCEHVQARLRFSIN
Assay type: ADME

| SMILES | IC50 [nM] |
| --- | --- |
| CCc1ccccc1N(CC(=O)NCc1ccc(Cl)cc1)S(=O)(=O)c1ccc(C)cc1 | 31600 |

What follows are compounds tested against Cytochrome P450 3A4 (Homo sapiens, UniProt P08684) (assay: Inhibition of CYP3A4). Conditions: not given.
Assay type: ADME

Sequence of Cytochrome P450 3A4 (P08684 whole entry): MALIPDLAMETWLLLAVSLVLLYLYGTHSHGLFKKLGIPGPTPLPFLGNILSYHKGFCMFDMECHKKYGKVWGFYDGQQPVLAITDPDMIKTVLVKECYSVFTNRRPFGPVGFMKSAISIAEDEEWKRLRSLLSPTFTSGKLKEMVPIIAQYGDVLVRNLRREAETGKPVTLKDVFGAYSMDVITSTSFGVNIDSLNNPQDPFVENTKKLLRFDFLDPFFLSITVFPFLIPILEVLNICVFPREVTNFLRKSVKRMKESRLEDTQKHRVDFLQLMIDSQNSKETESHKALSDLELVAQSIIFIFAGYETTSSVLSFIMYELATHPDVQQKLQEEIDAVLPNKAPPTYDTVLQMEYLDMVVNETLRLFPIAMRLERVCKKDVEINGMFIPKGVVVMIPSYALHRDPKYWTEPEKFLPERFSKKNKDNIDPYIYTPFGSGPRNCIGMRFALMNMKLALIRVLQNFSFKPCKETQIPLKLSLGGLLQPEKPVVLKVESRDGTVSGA

| SMILES | IC50 [nM] |
| --- | --- |
| CCc1ccccc1N(CC(=O)NCc1ccc(Cl)cc1)S(=O)(=O)c1ccc(C)cc1 | 251 |

What follows are compounds tested against T1, Prostaglandin E2 receptor EP1 subtype (assay: Antagonist activity at human EP1 expressed in CHOK1 cells receptor assessed as inhibition of intracellular calcium mobilization by FLIPR assay). Conditions: not given.
Assay type: functional, cell-based, CHO-K1
Method in brief: as §1

| SMILES | Ki [nM] |
| --- | --- |
| COc1ccc(CCNC(=O)CN(c2ccccc2C)S(=O)(=O)c2ccc(C)cc2)cc1 | 170 |
| CCc1ccccc1N(CC(=O)NCCc1ccc(OC)c(OC)c1)S(=O)(=O)c1cccc(C)c1 | 1660 |
| Cc1ccc(S(=O)(=O)N(CC(=O)NCc2ccc(Cl)cc2)c2cccnc2C)cc1 | 676 |
| CCc1ccccc1N(CC(=O)NCCc1ccc(OC)c(OC)c1)S(=O)(=O)c1ccc(C(F)(F)F)cc1 | 19.1 |
| Cc1ccc(S(=O)(=O)N(CC(=O)NCCc2cccc(O)c2)c2ccccc2C)cc1 | 204 |
| CCc1ccccc1N(CC(=O)NCCc1ccc(OC)c(OC)c1)S(=O)(=O)c1ccc(OC)cc1 | 170 |
| Cc1ccc(S(=O)(=O)N(CC(=O)NCc2ccc(Cl)cc2)c2cccc(C)n2)cc1 | > 1450 |
| CNS(=O)(=O)c1cc(CCNC(=O)CN(c2ccccc2C)S(=O)(=O)c2ccc(C)cc2)ccc1O | 3.72 |
| COc1ccc(CCNC(=O)CN(c2cccc(C(F)(F)F)c2)S(=O)(=O)c2ccc(C)cc2)cc1OC | 30.9 |
| CCn1nccc1N(CC(=O)NCc1ccc(Cl)cc1)S(=O)(=O)c1ccc(C)cc1 | 72.4 |
| Cc1ccc(S(=O)(=O)N(CC(=O)NCc2ccc(Cl)cc2)c2cccnc2)cc1 | > 1450 |
| Cc1ccc(S(=O)(=O)N(CC(=O)NCCc2ccccc2)c2ccccc2C)cc1 | 1350 |
| CCc1ccccc1N(CC(=O)NCCc1ccc(OC)c(OC)c1)S(=O)(=O)c1ccccc1C#N | > 3160 |
| CCc1ccccc1N(CC(=O)NCc1ccc(OC)cc1)S(=O)(=O)c1ccc(C)cc1 | 35.5 |
| CCc1ccccc1N(CC(=O)NCc1ccc(C(F)(F)F)cc1)S(=O)(=O)c1ccc(C)cc1 | 209 |
| Cc1ccc(S(=O)(=O)N(CC(=O)NCc2ccc(Cl)cc2)c2ccc(C)cn2)cc1 | > 1450 |
| Cc1ccc(S(=O)(=O)N(CC(=O)NCc2ccc(Cl)cc2)c2ncccc2C)cc1 | > 1450 |
| Cc1ccc(S(=O)(=O)N(CC(=O)NCc2ccc(Cl)cc2)c2ccnn2C)cc1 | 589 |
| Cc1ccc(S(=O)(=O)N(CC(=O)NCc2ccc(Cl)cc2)c2ccccn2)cc1 | > 1450 |
| Cc1ccc(S(=O)(=O)N(CC(=O)NCc2ccc(Cl)cc2)c2ccc(C)nc2)cc1 | > 1450 |
| CCc1ccccc1N(CC(=O)NCc1ccccc1)S(=O)(=O)c1ccc(C)cc1 | 224 |
| CCc1ccccc1N(CC(=O)NCc1ccc(OC)c(OC)c1)S(=O)(=O)c1ccc(C)cc1 | 282 |
| CCc1ccccc1N(CC(=O)NCc1cccc(OC)c1)S(=O)(=O)c1ccc(C)cc1 | 138 |
| CCc1ccccc1N(CC(=O)NCc1ccc(Cl)cc1)S(=O)(=O)c1ccc(C)cc1 | 11.5 |
| CCc1ccccc1N(CC(=O)NCc1cccc(Cl)c1)S(=O)(=O)c1ccc(C)cc1 | 1410 |
| CCc1ccccc1N(CC(=O)NCCc1ccc(OC)c(OC)c1)S(=O)(=O)c1ccc(C)cc1 | 13.5 |

Source: ChEMBL document CHEMBL1139103, “Identification of novel glycine sulfonamide antagonists for the EP1 receptor” (Bioorg Med Chem Lett, 2007)
